Measured values: ChEMBL document CHEMBL4049422, “Discovery of Novel Indazole Derivatives as Orally Available β3-Adrenergic Receptor Agonists Lacking Off-Target-Based Cardiovascular Side Effects” (J Med Chem, 2017)
pEC50: −log10 of the molar value. In brackets after ≈: the same amount, converted by molar mass. Activity calls are given as the source filed them. The rule behind the calls is not given here.

How the values were obtained:
Rattus norvegicus [1] = test: Cardiotoxicity in Sprague-Dawley rat assessed as increase in mean blood pressure at 3 mg/kg, iv after 30 mins (reference value: 1 +/- 0.5%); format: toxicity, organism-based; conditions: in vivo, 0.5 h
Rattus norvegicus [2] = test: Cardiotoxicity in Sprague-Dawley rat assessed as decrease in mean blood pressure at 3 mg/kg, iv after 30 mins (reference value: 5.4 +/- 1.9%); format: toxicity, organism-based; parameters: scale not given: the % may be the effect or the level left; conditions: in vivo, 0.5 h
CYP2D6 = CYP2D6 (Homo sapiens, UniProt P10635); test: Inhibition of CYP2D6 (unknown origin) at 10 uM relative to control; format: ADME
Rattus norvegicus [3] = test: Cardiotoxicity in Sprague-Dawley rat assessed as increase in heart beat rate at 3 mg/kg, iv after 30 mins (reference value: 1.8 +/- 0.9%); format: toxicity, organism-based; conditions: in vivo, 0.5 h
[4] = molecular target: T1, Beta-3 adrenergic receptor (Homo sapiens, UniProt P13945); test: Intrinsic activity at recombinant human beta3 adrenergic receptor expressed in CHO cells assessed as accumulation of cyclic AMP after 30 mins relative to isoproterenol; format: cell-based
Target sequence in this assay (P13945 whole entry, looked up): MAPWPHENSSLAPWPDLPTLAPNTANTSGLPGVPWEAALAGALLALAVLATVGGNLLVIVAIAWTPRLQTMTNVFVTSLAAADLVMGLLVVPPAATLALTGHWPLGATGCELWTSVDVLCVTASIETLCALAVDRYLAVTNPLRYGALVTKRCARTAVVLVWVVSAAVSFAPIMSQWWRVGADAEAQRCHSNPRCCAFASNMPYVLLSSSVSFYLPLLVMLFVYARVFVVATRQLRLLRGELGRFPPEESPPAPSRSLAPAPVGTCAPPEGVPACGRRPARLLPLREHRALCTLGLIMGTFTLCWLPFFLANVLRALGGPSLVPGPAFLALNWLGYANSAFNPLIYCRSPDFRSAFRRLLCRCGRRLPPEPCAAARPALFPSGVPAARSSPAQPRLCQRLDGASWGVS

[5] = molecular target: T2, Alpha-1A adrenergic receptor (Homo sapiens, UniProt P35348); test: Agonist activity at recombinant human alpha1A adrenergic receptor expressed in HEK293 cells assessed as intercellular Ca mobilization by Fura-2AM dye-based fluorescence assay; format: cell-based
T2 sequence (P35348 whole entry): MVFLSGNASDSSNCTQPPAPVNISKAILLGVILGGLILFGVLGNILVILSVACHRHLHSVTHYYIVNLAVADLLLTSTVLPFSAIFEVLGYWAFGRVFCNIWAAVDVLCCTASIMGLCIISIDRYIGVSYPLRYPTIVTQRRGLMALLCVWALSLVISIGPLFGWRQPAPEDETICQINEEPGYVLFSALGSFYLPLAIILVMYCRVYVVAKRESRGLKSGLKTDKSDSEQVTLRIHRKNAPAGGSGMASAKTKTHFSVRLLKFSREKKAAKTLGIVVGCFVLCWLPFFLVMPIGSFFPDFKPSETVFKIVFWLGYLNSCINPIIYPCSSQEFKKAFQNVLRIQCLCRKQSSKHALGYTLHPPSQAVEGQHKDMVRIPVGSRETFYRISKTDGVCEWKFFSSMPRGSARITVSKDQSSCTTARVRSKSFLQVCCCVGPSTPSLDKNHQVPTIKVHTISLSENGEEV

Homo sapiens = organism: Homo sapiens; test: Selectivity ratio of EC50 for recombinant human alpha1A adrenergic receptor to EC50 for recombinant human beta3 adrenergic receptor
[6] = molecular target: T1, Beta-3 adrenergic receptor; test: Agonist activity at recombinant human beta3 adrenergic receptor expressed in CHO cells assessed as accumulation of cyclic AMP after 30 mins; format: cell-based
Target sequence in this assay (P13945 whole entry): as the sequence (P13945 whole entry, looked up) above

[7] = molecular target: T2, Alpha-1A adrenergic receptor; test: Intrinsic activity at recombinant human alpha1A adrenergic receptor expressed in HEK293 cells assessed as intercellular Ca mobilization by Fura-2AM dye-based fluorescence assay relative to norepinephrine; format: cell-based; conditions: read-out: Intrinsic activity
[8] = molecular target: Adrenoceptor beta 3 (Callithrix jacchus) (UniProt F6XZF4); test: Agonist activity at beta3 adrenergic receptor in marmoset urinary bladder smooth muscle strips assessed as induction of KCl-precontracted muscle relaxation treated every 20 mins
[9] = Intrinsic clearance in human liver microsomes at 1 uM in presence of NADPH by LC-MS/MS analysis; format: ADME, microsome
Summary of the method: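 Pooled mixed-gender human liver microsomes (0.5 mg/mL) in 100 mM potassium phosphate pH 7.4 with NADPH-regenerating mix plus UDP-GA, test compound 1 µM, 15 min at 37 °C. Acetonitrile stop, LC-MS/MS. k from the remaining fraction. CLint,u is scaled with 48.8 mg protein/g liver and 25.7 g liver/kg, and corrected by fu from equilibrium dialysis (1 µM, 0.5 mg/mL, 6 h, 37 °C).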

[10] = Intrinsic clearance in Sprague-Dawley rat liver microsomes at 0.5 uM in presence of NADPH by LC-MS/MS analysis; format: ADME, microsome
Summary of the method: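 Pooled male Sprague-Dawley rat liver microsomes (0.5 mg/mL final) in 100 mM Tris-HCl pH 7.4 with NADPH-regenerating mix plus UDP-GA, test compound 0.5 µM, 20 min at 37 °C. Acetonitrile stop, LC-MS/MS. CLint,u is scaled with 44.8 mg protein/g liver and 40.0 g liver/kg, and corrected by fu from ultracentrifugation (160,000g, 16 h, 37 °C).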

[11] = Solubility of the compound at pH 6.8 buffer solution after 18 hrs by HPLC analysis; format: physicochemical
[12] = Solubility of the compound at pH 1.2 buffer solution after 18 hrs by HPLC analysis; format: physicochemical
[13] = Membrane permeability in MDCK cells at 50 uM after 60 mins by LC-MS/MS analysis; format: ADME, cell-based, Canis lupus familiaris; conditions: dog, read-out: permeability
[14] = AUC in Sprague-Dawley rat at 5 mg/kg, po by LC-MS/MS analysis; format: ADME, organism-based; conditions: in vivo
Summary of the method: (§1)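 Male Sprague-Dawley rats (n = 2 or 3) dosed orally at 5 mg/kg in saline or water (5 mL/kg). Blood taken from the subclavian vein at 0.5, 1, 2, 4, 6 and 8 h; plasma separated by centrifugation, stored at -20 °C, and drug levels measured by LC-MS/MS. Values are mean ± SD (n = 3) or the average of two experiments.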

[15] = Cmax in Sprague-Dawley rat at 5 mg/kg, po by LC-MS/MS analysis; format: ADME, organism-based; parameters: dose 5 mg/kg, route oral; conditions: in vivo; summary of the method: as §1
[16] = molecular target: T3, Beta-1 adrenergic receptor (Homo sapiens, UniProt P08588); test: Intrinsic activity at recombinant human beta1 adrenergic receptor assessed as accumulation of cyclic AMP after 30 mins relative to isoproterenol; conditions: 0.5 h
[17] = Half life in Sprague-Dawley rat at 5 mg/kg, po by LC-MS/MS analysis; format: ADME, organism-based; conditions: in vivo; summary of the method: as §1
[18] = molecular target: T4, Beta-2 adrenergic receptor (Homo sapiens, UniProt P07550); test: Intrinsic activity at recombinant human beta2 adrenergic receptor assessed as accumulation of cyclic AMP after 30 mins relative to isoproterenol
[19] = molecular target: T3, Beta-1 adrenergic receptor; test: Agonist activity at recombinant human beta1 adrenergic receptor expressed in CHO cells assessed as accumulation of cyclic AMP after 30 mins; format: cell-based
[20] = molecular target: T4, Beta-2 adrenergic receptor; test: Agonist activity at recombinant human beta2 adrenergic receptor expressed in CHO cells assessed as accumulation of cyclic AMP after 30 mins; format: cell-based

T4 sequence (P07550 whole entry): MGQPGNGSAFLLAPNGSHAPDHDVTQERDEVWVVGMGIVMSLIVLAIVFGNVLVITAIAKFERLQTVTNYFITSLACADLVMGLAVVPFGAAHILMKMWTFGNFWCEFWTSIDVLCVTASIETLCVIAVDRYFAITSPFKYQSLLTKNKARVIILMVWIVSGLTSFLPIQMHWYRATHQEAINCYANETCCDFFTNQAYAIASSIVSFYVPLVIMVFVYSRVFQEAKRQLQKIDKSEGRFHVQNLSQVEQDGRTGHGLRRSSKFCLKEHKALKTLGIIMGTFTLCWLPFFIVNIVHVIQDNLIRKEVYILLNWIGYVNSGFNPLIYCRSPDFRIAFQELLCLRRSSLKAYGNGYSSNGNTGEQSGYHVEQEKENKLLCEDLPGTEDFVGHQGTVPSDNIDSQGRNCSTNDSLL
T3 sequence (P08588 whole entry): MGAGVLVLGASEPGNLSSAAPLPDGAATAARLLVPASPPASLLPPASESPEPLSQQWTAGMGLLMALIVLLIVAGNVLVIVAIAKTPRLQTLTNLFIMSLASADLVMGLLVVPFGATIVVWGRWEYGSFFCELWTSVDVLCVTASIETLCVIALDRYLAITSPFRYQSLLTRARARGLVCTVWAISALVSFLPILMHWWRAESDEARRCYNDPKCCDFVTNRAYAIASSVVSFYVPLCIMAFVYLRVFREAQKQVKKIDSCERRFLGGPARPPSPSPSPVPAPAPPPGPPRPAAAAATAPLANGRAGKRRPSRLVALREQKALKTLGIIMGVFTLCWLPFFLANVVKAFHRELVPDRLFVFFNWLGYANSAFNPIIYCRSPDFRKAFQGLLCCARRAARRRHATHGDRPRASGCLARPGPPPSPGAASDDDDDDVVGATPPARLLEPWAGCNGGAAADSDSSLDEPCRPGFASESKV
Sequence of Adrenoceptor beta 3 (Callithrix jacchus) (F6XZF4 as listed by the source): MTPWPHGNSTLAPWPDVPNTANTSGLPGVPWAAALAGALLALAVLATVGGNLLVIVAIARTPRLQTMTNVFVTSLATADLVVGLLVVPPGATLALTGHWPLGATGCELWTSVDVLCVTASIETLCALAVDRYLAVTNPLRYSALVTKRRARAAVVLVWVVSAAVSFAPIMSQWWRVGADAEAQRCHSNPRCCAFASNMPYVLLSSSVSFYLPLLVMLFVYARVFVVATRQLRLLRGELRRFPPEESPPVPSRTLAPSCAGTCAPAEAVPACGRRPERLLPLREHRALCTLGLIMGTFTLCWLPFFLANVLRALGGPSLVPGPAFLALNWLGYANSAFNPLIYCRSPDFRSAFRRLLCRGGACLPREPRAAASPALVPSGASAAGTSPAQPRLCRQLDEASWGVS
Sequence of CYP2D6 (P10635 whole entry): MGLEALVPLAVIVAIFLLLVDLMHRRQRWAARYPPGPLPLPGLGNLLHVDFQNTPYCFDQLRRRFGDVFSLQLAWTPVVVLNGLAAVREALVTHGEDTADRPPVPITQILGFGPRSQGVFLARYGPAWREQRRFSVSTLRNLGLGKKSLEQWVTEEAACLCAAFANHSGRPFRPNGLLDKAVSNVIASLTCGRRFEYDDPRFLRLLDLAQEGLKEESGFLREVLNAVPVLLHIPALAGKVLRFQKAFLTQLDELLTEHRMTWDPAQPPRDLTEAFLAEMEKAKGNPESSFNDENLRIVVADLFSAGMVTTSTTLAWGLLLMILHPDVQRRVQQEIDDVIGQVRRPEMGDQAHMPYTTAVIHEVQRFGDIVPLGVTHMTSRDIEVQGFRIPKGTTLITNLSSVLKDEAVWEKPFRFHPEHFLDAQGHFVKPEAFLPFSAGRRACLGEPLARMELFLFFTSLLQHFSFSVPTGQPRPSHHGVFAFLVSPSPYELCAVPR

Structure (SMILES) | Intrinsic activity [4] | pEC50 [5] | Ratio EC50 (Homo sapiens) | pEC50 [6] | Emax [7] | CLint scaled at 1 µM [9] | CLint scaled at 0.5 µM [10] | other results
Nc1nc(CC(=O)Nc2ccc(CCNC[C@H](O)c3ccccc3)cc2)cs1 [MIRABEGRON] | – | – | – | – | – | – | – | Activity (Rattus norvegicus [1]): 3.5%; Activity (Rattus norvegicus [2]): 38.3%; inhibition at 10 µM (CYP2D6): 87%; Activity (Rattus norvegicus [3]): 10%
Cc1n[nH]c2cc(OCCNC[C@H](O)c3cccc(NS(=O)(=O)C(C)C)c3)ccc12 | 90% | 5.76 | 25 | 7.15 | 27% | – | – | –
CC(C)NCC(O)c1ccc(O)c(O)c1 (configuration not stated) | – | – | – | – | – | – | – | Activity [8]: Active
Cc1n[nH]c2cc(OCCNC[C@H](O)c3cccc(NS(=O)(=O)C4CC4)c3)ccc12 | 72% | 5.90 | 29 | 7.37 | 26% | – | – | –
CCc1n[nH]c2cc(OCCNC[C@H](O)c3cccc(NS(C)(=O)=O)c3)ccc12 | – | – | 61 | – | 31% | 42 mL/min/kg | 113 mL/min/kg | –
Cc1n[nH]c2cc(OCCNC[C@H](O)c3cccc(NS(C)(=O)=O)c3)ccc12 | – | – | 10 | – | 71% | < 10 mL/min/kg | 103 mL/min/kg | solubility at 18 h [11]: 273 µM (≈ 110 µg/mL); solubility at 18 h [12]: 285 µM (≈ 115 µg/mL); Papp at 1 h, 50 µM [13]: 2.4 ×10⁻⁶ cm/s; AUC [14]: 542 ng·h/mL; Cmax [15]: 107 ng/mL
CC(C)c1n[nH]c2cc(OCCNC[C@H](O)c3cccc(NS(C)(=O)=O)c3)ccc12 | – | – | > 769 | – | 9.1% | 193 mL/min/kg | 211 mL/min/kg | solubility at 18 h [11]: 267 µM (≈ 115 µg/mL); Intrinsic activity [16]: 11.9%; solubility at 18 h [12]: 295 µM (≈ 128 µg/mL); half-life [17]: 1.62 h; Papp at 1 h, 50 µM [13]: 4.1 ×10⁻⁶ cm/s; AUC [14]: 200 ng·h/mL; Cmax [15]: 45.2 ng/mL; Emax at 0.5 h [18]: 5.6%
Cc1n[nH]c2cc(OCCNC[C@H](O)c3cccc(NS(=O)(=O)c4ccccc4)c3)ccc12 | 85% | < 5.00 | > 2560 | 8.41 | 0% | 464 mL/min/kg | – | solubility at 18 h [11]: 229 µM (≈ 107 µg/mL); Intrinsic activity [16]: 10%; pEC50 [19]: < 5.00; solubility at 18 h [12]: 300 µM (≈ 140 µg/mL); Papp at 1 h, 50 µM [13]: 5.1 ×10⁻⁶ cm/s; pEC50 [20]: < 5.00; Emax at 0.5 h [18]: 0%
Cc1n[nH]c2cc(OCCNC[C@H](O)c3cccc(NS(=O)(=O)C4CCCC4)c3)ccc12 | 58% | < 5.00 | > 32 | 6.51 | 0% | – | – | –
CS(=O)(=O)Nc1cccc([C@@H](O)CNCCOc2ccc3c(C4CCC4)n[nH]c3c2)c1 | – | – | > 151 | – | 4% | 463 mL/min/kg | 641 mL/min/kg | –
CCCS(=O)(=O)Nc1cccc([C@@H](O)CNCCOc2ccc3c(C)n[nH]c3c2)c1 | 79% | 6.79 | 25 | 8.19 | 84% | – | – | –
